Consider six compounds from paper PMC4387010 (Nuclear medicine and biology, 2014).

Series [1] concerns the target α7-nAChR (Mus musculus, UniProt P49582). Put plainly: Blockade of [^125I]iodo-ASEM binding in CD-1 mouse brain by s.c. blockers. It counts as in vivo, CD-1 mice. Conditions: for reduction of [^125I]iodo-ASEM accumulation in mouse brain by blocker: CB, Hipp, Ctx, Coll, 180 min, P > 0.05 vs vehicle; for inhibition of [^125I]iodo-ASEM binding by blocker: SSR180711 2 mg/kg s.c., 180 min post-injection.

The target of a further series is α3β4-nAChR (Homo sapiens, UniProt P30926+P32297). The class given is binding.
Series [2] addresses α7-nAChR (Rattus norvegicus, UniProt Q05941). The class given is binding.
For the next series, the target named is α4β2-nAChR (Homo sapiens, UniProt P17787+P43681). The class given is binding. To be noted: for α7-nAChR Binding selectivity α7/α4β2: ratio of Ki values.
For series [3] the following is noted: previously studied radioiodinated α7-nAChR radioligand; cited from earlier work.
Series [4] can be described thus: Regional brain distribution. It counts as in vivo, CD-1 mice. To be noted: for Regional brain distribution: i.v., mean ± SD (n=3). In outline: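 Male CD-1 mice (25–30 g) got the radioiodinated test compound by lateral tail vein: 3 μCi, specific radioactivity 1600 mCi/μmol, in 0.2 mL saline. Mice were killed by cervical dislocation at various times (three per time point). Brains were dissected on ice, and regions were weighed and γ-counted alongside injectate standards. Uptake was expressed as %ID/g tissue.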

Where two headings read alike, the source gives them in different places.

The Ki is a measure of affinity in units of concentration, obtained from inhibition or displacement. Lower therefore signals tighter binding.

Sequence of α7-nAChR (Mus musculus, UniProt P49582) (P49582 23-502): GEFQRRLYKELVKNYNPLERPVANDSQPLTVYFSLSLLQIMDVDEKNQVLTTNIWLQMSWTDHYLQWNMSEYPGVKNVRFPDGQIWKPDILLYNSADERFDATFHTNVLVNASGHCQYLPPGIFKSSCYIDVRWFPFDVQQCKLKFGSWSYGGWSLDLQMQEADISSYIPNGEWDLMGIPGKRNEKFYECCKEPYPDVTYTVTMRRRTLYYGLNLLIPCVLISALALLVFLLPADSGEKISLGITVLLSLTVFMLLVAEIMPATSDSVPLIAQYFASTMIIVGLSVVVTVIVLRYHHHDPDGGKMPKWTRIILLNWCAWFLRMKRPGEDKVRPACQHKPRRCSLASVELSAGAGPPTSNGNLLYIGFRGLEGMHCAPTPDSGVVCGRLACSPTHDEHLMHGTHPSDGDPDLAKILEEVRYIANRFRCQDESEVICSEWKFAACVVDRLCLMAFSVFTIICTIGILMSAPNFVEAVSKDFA
Sequence of α4β2-nAChR (P17787 26-502): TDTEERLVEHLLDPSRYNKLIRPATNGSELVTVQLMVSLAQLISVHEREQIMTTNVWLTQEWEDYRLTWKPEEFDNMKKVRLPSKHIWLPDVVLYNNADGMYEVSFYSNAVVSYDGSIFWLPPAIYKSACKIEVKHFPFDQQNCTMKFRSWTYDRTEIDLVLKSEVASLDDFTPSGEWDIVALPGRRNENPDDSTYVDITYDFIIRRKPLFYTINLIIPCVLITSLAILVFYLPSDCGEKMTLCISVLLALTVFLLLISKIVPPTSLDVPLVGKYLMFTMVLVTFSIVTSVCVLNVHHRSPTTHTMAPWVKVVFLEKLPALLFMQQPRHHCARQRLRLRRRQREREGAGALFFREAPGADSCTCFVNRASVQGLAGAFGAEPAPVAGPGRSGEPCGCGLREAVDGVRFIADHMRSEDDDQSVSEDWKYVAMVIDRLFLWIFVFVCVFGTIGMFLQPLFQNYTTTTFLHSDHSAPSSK
Sequence of α4β2-nAChR (P43681 29-627): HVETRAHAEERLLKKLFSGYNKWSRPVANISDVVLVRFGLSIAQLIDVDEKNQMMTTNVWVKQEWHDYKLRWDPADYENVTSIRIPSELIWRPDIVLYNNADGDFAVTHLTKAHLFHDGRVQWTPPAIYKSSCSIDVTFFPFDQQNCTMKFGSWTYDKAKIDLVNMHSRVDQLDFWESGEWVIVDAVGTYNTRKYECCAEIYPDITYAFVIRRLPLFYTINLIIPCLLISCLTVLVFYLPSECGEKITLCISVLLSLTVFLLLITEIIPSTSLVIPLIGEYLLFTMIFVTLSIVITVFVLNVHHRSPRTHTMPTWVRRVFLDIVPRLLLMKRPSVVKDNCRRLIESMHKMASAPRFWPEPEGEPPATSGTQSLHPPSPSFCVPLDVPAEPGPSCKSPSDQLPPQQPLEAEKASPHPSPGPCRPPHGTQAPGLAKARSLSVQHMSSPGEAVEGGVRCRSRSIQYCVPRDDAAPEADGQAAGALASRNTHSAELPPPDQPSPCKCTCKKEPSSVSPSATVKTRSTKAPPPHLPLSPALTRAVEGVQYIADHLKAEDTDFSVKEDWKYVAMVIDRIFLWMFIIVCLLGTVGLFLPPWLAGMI
Sequence of α7-nAChR (Rattus norvegicus, UniProt Q05941) (Q05941 23-502): as the sequence (P49582 23-502) above, with T402A counted along it
Sequence of α3β4-nAChR (P32297 32-505): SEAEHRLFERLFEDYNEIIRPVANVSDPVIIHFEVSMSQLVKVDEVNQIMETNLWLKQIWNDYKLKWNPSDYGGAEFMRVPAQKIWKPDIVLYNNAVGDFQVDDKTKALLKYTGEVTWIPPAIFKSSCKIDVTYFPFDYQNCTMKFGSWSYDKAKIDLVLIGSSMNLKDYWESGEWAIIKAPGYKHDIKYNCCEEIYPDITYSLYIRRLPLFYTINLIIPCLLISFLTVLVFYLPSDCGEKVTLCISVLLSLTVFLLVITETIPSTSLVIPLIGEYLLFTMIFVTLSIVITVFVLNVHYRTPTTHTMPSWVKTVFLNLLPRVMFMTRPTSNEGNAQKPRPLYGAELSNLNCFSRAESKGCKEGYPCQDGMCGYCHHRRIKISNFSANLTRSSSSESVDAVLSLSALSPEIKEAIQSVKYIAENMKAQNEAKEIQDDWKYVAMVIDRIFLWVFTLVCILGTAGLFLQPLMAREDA
Sequence of α3β4-nAChR (P30926 22-498): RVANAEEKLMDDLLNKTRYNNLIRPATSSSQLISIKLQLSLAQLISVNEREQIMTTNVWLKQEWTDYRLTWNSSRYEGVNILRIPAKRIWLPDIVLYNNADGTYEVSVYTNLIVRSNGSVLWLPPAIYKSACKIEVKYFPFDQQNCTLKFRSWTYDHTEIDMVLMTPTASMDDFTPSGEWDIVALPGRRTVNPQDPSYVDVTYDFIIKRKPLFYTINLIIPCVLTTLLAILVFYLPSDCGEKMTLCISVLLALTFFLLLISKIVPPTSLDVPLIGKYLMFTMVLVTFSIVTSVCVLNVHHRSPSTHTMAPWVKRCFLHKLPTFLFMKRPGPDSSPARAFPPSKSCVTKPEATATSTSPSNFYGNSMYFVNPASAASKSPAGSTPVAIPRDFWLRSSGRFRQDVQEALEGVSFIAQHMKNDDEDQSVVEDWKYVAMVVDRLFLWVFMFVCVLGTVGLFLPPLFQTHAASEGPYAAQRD

For the compound `Cc1nccn1CC1CCc2c(c3ccccc3n2C)C1=O` (centres unmarked) [ondansetron], the “reduction of [^125I]iodo-ASEM accumulation in mouse brain by blocker” value at α7-nAChR [1] (ondansetron 2 mg/kg s.c.) is given as “neither cytisine nor ondansetron reduced”.

For `O=c1cccc2n1C[C@@H]1CNC[C@H]2C1` [cytisine], the “reduction of [^125I]iodo-ASEM accumulation in mouse brain by blocker” value on α7-nAChR [1] (cytisine 0.5 mg/kg s.c.) is on record as “neither cytisine nor ondansetron reduced”.

For the compound `O=S1(=O)c2cc(N3CCN4CCC3CC4)ccc2-c2cccc(I)c21` [iodo-ASEM], at α3β4-nAChR (ratio of Ki values), the “α7-nAChR Binding selectivity α7/α3β4” value is “α7/α3β4 = 90”. Further, the Ki at α3β4-nAChR (α3β4 (human), HEK-293 membranes, [^3H]epibatidine, mean ± SEM (n=3)) was found to be 45 ± 8 nM; at α7-nAChR [2] (α7 (rat), HEK-293 membranes, [^3H]epibatidine, mean ± SEM (n=3)), 0.5 ± 0.2 nM; at α4β2-nAChR (α4β2 (human), HEK-293 membranes, [^3H]epibatidine, mean ± SEM (n=3)) it was 1710 ± 373 nM. At α4β2-nAChR, the “α7-nAChR Binding selectivity α7/α4β2” value is “α7/α4β2 = 3,414”.

As for `[125I]c1occc1-c1cnc2c(c1)C[C@@]1(CN3CCC1CC3)O2` [(1S,2R,4S)-5′-(2-[^125I]iodofuran-3-yl)-3′H-4-azaspiro[bicyclo[2.2.2]octane-2,2′-furo[2,3-b]pyridine]], the “colliculus to cerebellum ratio” value in series [3] is recorded as ~ 2.5.

In the case of `O=C(Oc1ccc(Br)cc1)N1CCN2CCC1CC2` [SSR180711], the “inhibition of [^125I]iodo-ASEM binding by blocker” value on α7-nAChR [1] (cerebellum, P = 0.27) is recorded as “the blockade was negligible”; on α7-nAChR [1] (superior and inferior colliculi and hippocampus, P < 0.01), “significantly inhibited”.

Consider `O=S1(=O)c2cc(N3CCN4CCC3CC4)ccc2-c2cccc([125I])c21` [[^125I]iodo-ASEM, 3-(1,4-Diazabicyclo[3.2.2]nonan-4-yl)-6-[^125I]iododibenzo[b,d]thiophene 5,5-dioxide], for which the Regional brain distribution in series [4] (Cerebellum, 5 min) was 4.25±0.42 %ID/g tissue; in series [4] (Cerebellum, 20 min), 5.20±2.08 %ID/g tissue; in series [4] (Cerebellum, 60 min), 2.56±0.35 %ID/g tissue; in series [4] (Cerebellum, 120 min), 1.41±0.08 %ID/g tissue; in series [4] (Cerebellum, 180 min), 0.76±0.15 %ID/g tissue; in series [4] (Cerebellum, 240 min), 0.38±0.05 %ID/g tissue. The Regional brain distribution in series [4] (Cerebellum, 360 min) amounted to 0.21±0.04 %ID/g tissue; in series [4] (Cortex, 5 min), 4.78±0.47 %ID/g tissue; in series [4] (Cortex, 20 min), 6.25±0.28 %ID/g tissue; in series [4] (Cortex, 60 min) it was 6.50±0.57 %ID/g tissue; in series [4] (Cortex, 120 min), 4.29±0.42 %ID/g tissue; in series [4] (Cortex, 180 min), 2.74±0.55 %ID/g tissue. Also, the Regional brain distribution in series [4] (Cortex, 240 min) amounted to 1.40±0.06 %ID/g tissue; in series [4] (Cortex, 360 min), 0.72±0.12 %ID/g tissue; in series [4] (Hippocampus, 5 min), 3.63±0.40 %ID/g tissue; in series [4] (Hippocampus, 20 min), 5.09±0.86 %ID/g tissue; in series [4] (Hippocampus, 60 min) it was 4.40±0.12 %ID/g tissue; in series [4] (Hippocampus, 120 min) it was 3.40±2.03 %ID/g tissue. The Regional brain distribution in series [4] (Hippocampus, 180 min) stood at 2.66±0.58 %ID/g tissue; in series [4] (Hippocampus, 240 min) it was 1.70±0.28 %ID/g tissue; in series [4] (Hippocampus, 360 min) it was 0.97±0.12 %ID/g tissue; in series [4] (Rest of brain, 5 min), 3.89±0.42 %ID/g tissue; in series [4] (Rest of brain, 20 min), 4.90±0.24 %ID/g tissue; in series [4] (Rest of brain, 60 min), 4.60±0.18 %ID/g tissue. In addition, the Regional brain distribution in series [4] (Rest of brain, 120 min) is on record as 3.24±0.26 %ID/g tissue; in series [4] (Rest of brain, 180 min), 2.09±0.40 %ID/g tissue; in series [4] (Rest of brain, 360 min), 0.57±0.05 %ID/g tissue; in series [4] (Superior & inferior Colliculi, 5 min), 4.09±0.71 %ID/g tissue; in series [4] (Superior & inferior Colliculi, 20 min), 5.50±0.51 %ID/g tissue; in series [4] (Superior & inferior Colliculi, 60 min), 5.14±0.20 %ID/g tissue. In addition, the Regional brain distribution in series [4] (Superior & inferior Colliculi, 120 min) was 4.37±0.57 %ID/g tissue; in series [4] (Superior & inferior Colliculi, 180 min) it was 3.16±0.75 %ID/g tissue; in series [4] (Superior & inferior Colliculi, 240 min) it was 1.50±0.28 %ID/g tissue; in series [4] (Superior & inferior Colliculi, 360 min) it was 0.87±0.08 %ID/g tissue. In addition, in series [4] (at 180 min post-injection, CD-1 mice), the “colliculus to cerebellum ratio, maximum” value is listed as 4.2. Also, the inhibitory constant (Ki) on α7-nAChR [2] came out at 0.5 nM. Moreover, the “α7-nAChR Binding selectivity α7/α4β2” value at α4β2-nAChR is on record as 3,414.
